For 20 compounds, IC50 results are on record in ChEMBL document CHEMBL2150941, “Cytotoxic iridoids from the roots of Patrinia scabra” (J Nat Prod, 2012).

A short description of assay [1]: Cytotoxicity against human MNK45 cells after 48 hrs by MTT assay. It is filed as functional, cell-based. Conditions: MNK45, 48 h. An outline of the steps:
(§1)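 Cells kept in DMEM with 10% FBS, penicillin and streptomycin at 37 °C, 5% CO2. Seeded at 2 × 10^4 cells/well, allowed to adhere for 24 h, then exposed for 48 h to graded compound concentrations […], with 5-fluorouracil as positive control. MTT (5 mg/mL stock) added for 4 h at 37 °C, formazan dissolved in DMSO, read at 570 nm. IC50 is the mean of three independent experiments run in duplicate.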
(In general: Formazan colour is commonly taken as a measure of viable cells.)

In another assay the test system is HeLa. Nature of the assay: Cytotoxicity against human HeLa cells after 48 hrs by MTT assay. It is filed as functional, cell-based. Summed up: as §1

A word on the IC50: it is the midpoint of a concentration-inhibition curve. The low end stands for greater potency, the high end for weaker potency.

A value given as a limit tells only on which side of the number the result lay.

Turning to `C[C@@H]1[C@H]2OC[C@@H]3[C@@H]1C[C@H](O)[C@@]3(C)O2`, the concentration for half-maximal inhibition (IC50) (in assay [1]; in the assay on HeLa) was over 50 µM throughout.
As for `C[C@H]1[C@H]2C[C@H](O)[C@@](C)(O[C@@H]3O[C@H](CO)[C@@H](O)[C@H](O)[C@H]3O)[C@H]2CO[C@@H]1O` [PATRIRIDOSIDE F], the IC50 (in assay [1]; in the assay on HeLa) was over 50 µM each time.
With `C[C@@H]1C(=O)OC[C@H]2[C@@H]1C[C@H](O)[C@@]2(C)O` [ISOPATRISCABROL], the figures for the IC50 (in assay [1]; with HeLa) were over 50 µM and 24.5 µM, respectively.
With `COC(=O)C1=CO[C@@H](O[C@@H]2O[C@H](CO)[C@@H](O)[C@H](O)[C@H]2O)[C@@H]2[C@H](C)O[C@@H](O)C[C@H]12` [MORRONISIDE], the IC50 (in assay [1]; in the assay on HeLa) was over 50 µM throughout.
Consider `C[C@H]1C(=O)OC[C@H]2[C@@H]1CC[C@@]2(C)O` [SCABROL A], for which the IC50 (in assay [1]; with HeLa) was over 50 µM throughout.
`COC(=O)C1=CO[C@@H](O[C@@H]2O[C@H](CO)[C@@H](O)[C@H](O)[C@H]2O)[C@@H]2[C@H](C)O[C@H](O)C[C@H]12`: the concentration for half-maximal inhibition (IC50) (in assay [1]; with HeLa) was over 50 µM in each case.
As for `CC1=CC[C@@H]2[C@H](C)CO[C@]12CO[C@@H]1O[C@H](CO[C@@H]2OC[C@](O)(CO)[C@H]2O)[C@@H](O)[C@H](O)[C@H]1O` [PATRIRIDOSIDE I], the IC50 is 30.9 µM in assay [1] and over 50 µM with HeLa.
On to `C=C1CO[C@]2(CO[C@@H]3O[C@H](CO)[C@@H](O)[C@H](O)[C@H]3O)C(C)=CC[C@H]12` [PATRIRIDOSIDE G], for which the IC50 in assay [1] is 8.7 µM; in the assay with HeLa, over 50 µM.
For the compound `O=c1[nH]cc(F)c(=O)[nH]1` [FLUOROURACIL], the results for the IC50 (in assay [1]; with HeLa) were 12 µM and 9.5 µM, respectively.
In the case of `C[C@@H]1C[C@@H]2OC=C(C=O)[C@@H]2[C@@H]1CO[C@@H]1O[C@H](CO)[C@@H](O)[C@H](O)[C@H]1O` [PATRIRIDOSIDE D], the IC50 in assay [1] was 15.6 µM; with HeLa, over 50 µM.
On to `COC(=O)C1=CO[C@@H](O[C@@H]2O[C@H](CO)[C@@H](O)[C@H](O)[C@H]2O)[C@@H]2[C@H](C)O[C@H](OC)C[C@H]12`, for which the IC50 (in assay [1]; in the assay with HeLa) was over 50 µM each time.
Consider `C[C@H]1C(=O)OC[C@H]2[C@@H]1C[C@H](O[C@@H]1O[C@H](CO)[C@@H](O)[C@H](O)[C@H]1O)[C@@]2(C)O` [PATRISCABROSIDE I], for which the IC50 (in assay [1]; in the assay with HeLa) was over 50 µM throughout.
Regarding `C[C@H]1C(=O)OC[C@H]2[C@@H]1C[C@H](O)[C@@]2(C)O` [PATRISCABROL], the 50% inhibitory concentration (IC50) (in assay [1]; with HeLa) was over 50 µM throughout.
Take `C=C1CO[C@]2(CO[C@@H]3O[C@H](CO[C@@H]4OC[C@](O)(CO)[C@H]4O)[C@@H](O)[C@H](O)[C@H]3O)C(C)=CC[C@H]12` [PATRIRIDOSIDE H]: the IC50 in assay [1] is 9.4 µM; in the assay with HeLa, over 50 µM.
Turning to `C=C[C@H]1[C@H](O[C@@H]2O[C@H](CO)[C@@H](O)[C@H](O)[C@H]2O)OC=C2C(=O)OCC[C@H]21` [SWEROSIDE], the 50% inhibitory concentration (IC50) in assay [1] was 11.2 µM; in the assay with HeLa it was over 50 µM.
Regarding `C=C1COC(=O)[C@H]2[C@@H]1C[C@H](O)[C@@]2(C)O` [JATAMANIN A], the half-maximal inhibitory concentration (IC50) (in assay [1]; with HeLa) was over 50 µM each time.
Consider `C[C@H]1[C@H]2OC[C@@H]3[C@@H]1C[C@H](O)[C@@]3(C)O2`, for which the 50% inhibitory concentration (IC50) (in assay [1]; with HeLa) was over 50 µM each time.
Turning to `C[C@H]1C(=O)OC[C@H]2[C@@H]1CC[C@@]2(C)O[C@@H]1O[C@H](CO)[C@@H](O)[C@H](O)[C@H]1O` [PATRIRIDOSIDE E], the IC50 (in assay [1]; in the assay on HeLa) was over 50 µM each time.
As for `COC(=O)C1=CO[C@@H](O[C@@H]2O[C@H](CO)[C@@H](O)[C@H](O)[C@H]2O)[C@@H]2[C@H](C)O[C@@H](OC)C[C@H]12`, the IC50 (in assay [1]; in the assay on HeLa) was over 50 µM in each case.
`C=C(CO)[C@H]1C[C@H](OC(=O)CC(C)C)[C@@](C)(O)[C@H]1CO[C@@H]1O[C@H](CO)[C@@H](O)[C@H](O)[C@H]1O` [PATRINIOSIDE]: the values for the concentration for half-maximal inhibition (IC50) (in assay [1]; in the assay on HeLa) were 23.8 µM and over 50 µM, respectively.
